Source: ChEMBL document CHEMBL1123705, “Antitumor agents. 86. Synthesis and cytotoxicity of alpha-methylene-gamma-lactone-bearing purines” (1987)
Converted amounts (≈) assume the structure as drawn.

Experiments:
Type in all cases: functional
L1210 = assay: Compound was tested for its antitumor activity and the cytotoxicity against L1210 lymphoid leukemia screen; conditions: Mus musculus, read-out: ED50 (the source's name)
Outline: (§1)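 Run per the NIH cytotoxicity protocol. Viable cells were counted by trypan blue exclusion and expressed as a percentage of the 0.05% Tween 80–water control. ED₅₀ was estimated from a semilog plot against drug concentration.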

KB = assay: Compound was tested for its antitumor activity and the cytotoxicity against KB human carcinoma of the nasopharynx screen; conditions: read-out: ED50 (the source's name); outline: as §1
P388 = assay: Compound was tested for its antitumor activity and the cytotoxicity against P-388 lymphocytic leukemia screen; conditions: Mus musculus, read-out: ED50 (the source's name); outline: as §1

Compound | EC50 (L1210) | EC50 (KB) | EC50 (P388)
C=C1CC(C)(Cn2c(N)nc3ncnc-3c2O)OC1=O (stereo unspecified) | 1.3 µg/mL (≈ 4.72 µM) | > 10 µg/mL | > 20 µg/mL
C=C1CC(C)(Cn2cnc3c(N)ncnc32)OC1=O (stereo unspecified) | 0.3 µg/mL (≈ 1.16 µM) | 5 µg/mL (≈ 19.3 µM) | > 20 µg/mL
C=C1CC(C)(Cn2cnc3c(O)ncnc32)OC1=O (stereo unspecified) | 2 µg/mL (≈ 7.68 µM) | > 10 µg/mL | > 20 µg/mL
COc1cc([C@@H]2c3cc4c(cc3[C@@H](O[C@@H]3O[C@@H]5CO[C@@H](C)O[C@H]5[C@H](O)[C@H]3O)[C@H]3COC(=O)[C@H]23)OCO4)cc(OC)c1O [ETOPOSIDE] | 1.58 µg/mL (≈ 2.68 µM) |  | 1.71 µg/mL (≈ 2.91 µM)
